Key:
[1] = biological target: T1, Adrenergic receptor alpha-1 (Rattus norvegicus, UniProt P15823+P23944+P43140); test: (§1) Inhibition of specific [3H]-prazosin binding (0.2 nM) to rat brain membranes alpha-1 adrenergic receptor; type: cell membranes, Membrane
T1 sequence (P15823 whole entry): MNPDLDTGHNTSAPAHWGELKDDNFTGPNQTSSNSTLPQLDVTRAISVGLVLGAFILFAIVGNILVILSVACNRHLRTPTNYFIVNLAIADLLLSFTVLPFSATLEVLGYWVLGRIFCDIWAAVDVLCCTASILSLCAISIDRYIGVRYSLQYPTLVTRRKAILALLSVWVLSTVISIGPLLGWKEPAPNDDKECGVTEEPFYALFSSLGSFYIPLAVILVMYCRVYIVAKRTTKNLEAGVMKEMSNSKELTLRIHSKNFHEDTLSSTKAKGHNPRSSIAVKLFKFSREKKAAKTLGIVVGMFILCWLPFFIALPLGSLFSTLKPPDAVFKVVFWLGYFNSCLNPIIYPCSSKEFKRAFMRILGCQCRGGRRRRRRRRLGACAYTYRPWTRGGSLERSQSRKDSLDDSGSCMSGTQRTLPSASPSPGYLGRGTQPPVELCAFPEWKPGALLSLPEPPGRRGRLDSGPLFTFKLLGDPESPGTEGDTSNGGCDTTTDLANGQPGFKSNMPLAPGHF
T1 sequence (P23944 whole entry): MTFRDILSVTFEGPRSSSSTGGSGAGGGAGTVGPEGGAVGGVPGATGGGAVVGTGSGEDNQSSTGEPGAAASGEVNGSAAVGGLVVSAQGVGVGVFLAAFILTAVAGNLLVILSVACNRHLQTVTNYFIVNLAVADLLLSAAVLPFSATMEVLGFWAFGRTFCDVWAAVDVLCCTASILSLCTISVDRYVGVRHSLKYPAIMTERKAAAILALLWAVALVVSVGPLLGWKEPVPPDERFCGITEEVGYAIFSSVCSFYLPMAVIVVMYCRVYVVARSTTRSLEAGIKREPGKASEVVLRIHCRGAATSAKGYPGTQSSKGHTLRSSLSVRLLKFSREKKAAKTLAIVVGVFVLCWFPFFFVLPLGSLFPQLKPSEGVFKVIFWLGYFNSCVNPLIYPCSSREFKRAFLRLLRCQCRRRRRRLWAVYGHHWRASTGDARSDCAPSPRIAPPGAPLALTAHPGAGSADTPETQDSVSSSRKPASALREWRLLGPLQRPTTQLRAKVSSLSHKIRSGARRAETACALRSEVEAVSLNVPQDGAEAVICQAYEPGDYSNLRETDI
T1 sequence (P43140 whole entry): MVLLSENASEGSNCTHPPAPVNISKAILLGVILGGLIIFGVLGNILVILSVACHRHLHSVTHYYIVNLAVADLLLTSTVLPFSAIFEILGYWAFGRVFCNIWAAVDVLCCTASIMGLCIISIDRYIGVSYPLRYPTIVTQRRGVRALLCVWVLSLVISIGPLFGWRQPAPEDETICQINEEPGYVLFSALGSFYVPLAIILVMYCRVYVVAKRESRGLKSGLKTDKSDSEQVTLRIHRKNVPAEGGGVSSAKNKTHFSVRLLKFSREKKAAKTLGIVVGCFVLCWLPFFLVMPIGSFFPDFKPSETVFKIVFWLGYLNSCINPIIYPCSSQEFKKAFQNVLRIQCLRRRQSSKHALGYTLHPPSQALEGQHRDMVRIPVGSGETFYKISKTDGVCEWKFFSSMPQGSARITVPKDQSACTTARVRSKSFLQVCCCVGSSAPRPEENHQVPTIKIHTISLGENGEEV
In short: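 Whole rat brain (minus cerebellum) from male Wistar rats (200–250 g), homogenized in ice-cold 50 mM Tris-HCl pH 7.7 and washed twice at 50000g. Bound ligand was collected by filtration and counted. IC50 was derived by log-probit analysis.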

[2] = biological target: T1, Adrenergic receptor alpha-1; test: In vivo antagonist activity against (-)-phenylephrine-induced alpha-1 adrenergic receptor mediated vasoconstriction in pithed normotensive rats.; type: functional, organism-based
[3] = biological target: T1, Adrenergic receptor alpha-1; test: Antagonist activity against phenylephrine-induced alpha1- adrenoceptor mediated vasoconstriction in pithed normotensive rats.; type: functional
[4] = biological target: T1, Adrenergic receptor alpha-1; test: as §1; type: cell membranes, Membrane; remark: listed apart in the source
In short: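 Brain membranes were prepared from male Wistar rats (200–250 g, cerebellum removed) in ice-cold 50 mmol/L Tris-HCl, pH 7.7, with two 50000g spins, and used at 1 mg/mL protein (Lowry). […] Bound label was collected by vacuum filtration and counted. IC50 came from log probit analysis.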

[5] = biological target: Adrenergic receptor alpha-2 (Homo sapiens) (UniProt P08913+P18825+P18089); settings: Oryctolagus cuniculus
[6] = species: Oryctolagus cuniculus; test: Index of alpha1/alpha2 adrenoceptor antagonist selectivity at pre and postsynaptic sites in vitro.; type: functional

| SMILES | IC50 [1] [nM] | pA2 [2] | pA2 [3] | IC50 [4] [nM] | pC30 [5] | Selectivity index [6] |
| --- | --- | --- | --- | --- | --- | --- |
| CN1C[C@H](C(=O)N[C@]2(C)O[C@@]3(O)[C@@H]4CCCN4C(=O)[C@H](Cc4ccccc4)N3C2=O)C[C@@H]2c3cccc4[nH]cc(c34)C[C@H]21 [DIHYDROERGOTAMINE] | 27 | 6.68 |  |  |  |  |
| C=CCN1Cc2ccccc2-c2ccccc2C1 [AZAPETINE] |  |  | 6.09 | 205 | 5.89 | 1.08 |
